{"source": "ChEMBL document CHEMBL1649178", "about": "“Penetration of moxifloxacin into bone evaluated by Monte Carlo simulation” (Antimicrob Agents Chemother, 2009)", "key": {"[1]": {"test": "fAUC/MIC in osteomyelitis patient cortical bone at 400 mg, po administered for every 24 hrs at PKPD breakpoint at 0.25 mg/liter", "assay_type": "functional", "how_it_was_run": "(§1)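 PKPD targets were derived by reverse engineering from success rates in clinical osteomyelitis studies, the expected AUCs at the doses used there, and published MIC distributions. Bone targets (total drug) use a ciprofloxacin bone/serum AUC ratio of 0.63. Concentration profiles were simulated for 10,000 patients given 400 mg orally q24h at steady state, without residual error, with serum protein binding assumed at 50%.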"}, "[2]": {"test": "fAUC/MIC in osteomyelitis patient cancellous bone at 400 mg, po administered for every 24 hrs at PKPD breakpoint at 0.25 mg/liter", "assay_type": "functional", "how_it_was_run": "as §1"}, "[3]": {"test": "fAUC/MIC in osteomyelitis patient serum at 400 mg, po administered for every 24 hrs at PKPD breakpoint at 1 mg/liter", "assay_type": "functional", "how_it_was_run": "as §1"}, "[4]": {"test": "fAUC/MIC in osteomyelitis patient cortical bone at 400 mg, po administered for every 24 hrs at PKPD breakpoint at 1 mg/liter", "assay_type": "functional", "how_it_was_run": "as §1"}, "[5]": {"test": "fAUC/MIC in osteomyelitis patient cancellous bone at 400 mg, po administered for every 24 hrs at PKPD breakpoint at 1 mg/liter", "assay_type": "functional", "how_it_was_run": "as §1"}, "[6]": {"test_system": "Staphylococcus aureus", "test": "Antimicrobial activity against Staphylococcus aureus"}, "[7]": {"test": "fAUC/MIC in osteomyelitis patient serum at 400 mg, po administered for every 24 hrs at PKPD breakpoint at 0.375 mg/liter", "assay_type": "functional", "how_it_was_run": "as §1"}, "[8]": {"test": "fAUC/MIC in osteomyelitis patient cortical bone at 400 mg, po administered for every 24 hrs at PKPD breakpoint at 0.5 mg/liter", "assay_type": "functional", "how_it_was_run": "as §1"}, "[9]": {"test": "fAUC/MIC in osteomyelitis patient cancellous bone at 400 mg, po administered for every 24 hrs at PKPD breakpoint at 0.375 mg/liter", "assay_type": "functional", "how_it_was_run": "as §1"}, "[10]": {"test": "fAUC/MIC in osteomyelitis patient serum at 400 mg, po administered for every 24 hrs at PKPD breakpoint at 0.19 mg/liter", "assay_type": "functional", "how_it_was_run": "as §1"}, "[11]": {"test": "Drug level in osteomyelitis patient cortical bone at 400 mg, po administered for every 24 hrs", "assay_type": "ADME, organism-based, Bone element", "conditions": "human, in vivo"}, "[12]": {"test": "Drug level in osteomyelitis patient cancellous bone at 400 mg, po administered for every 24 hrs", "assay_type": "ADME, organism-based", "conditions": "human, in vivo"}}}
{"compound": "COc1c(N2C[C@@H]3CCCN[C@@H]3C2)c(F)cc2c(=O)c(C(=O)O)cn(C3CC3)c12", "note": "[MOXIFLOXACIN]", "values": [{"measurement": "fAUC/MIC", "setting": "[1]", "result": 55}, {"measurement": "fAUC/MIC", "setting": "[2]", "result": 55}, {"measurement": "fAUC/MIC", "setting": "[3]", "result": 15}, {"measurement": "fAUC/MIC", "setting": "[4]", "result": 13}, {"measurement": "fAUC/MIC", "setting": "[5]", "result": 13}, {"measurement": "MIC90", "setting": "[6]", "result": 0.125, "unit": "µg/mL"}, {"measurement": "fAUC/MIC", "setting": "[7]", "result": 40}, {"measurement": "fAUC/MIC", "setting": "[8]", "result": 33}, {"measurement": "fAUC/MIC", "setting": "[9]", "result": 33}, {"measurement": "fAUC/MIC", "setting": "[10]", "result": 66}, {"measurement": "Drug uptake", "setting": "[11]", "result": 80, "unit": "%"}, {"measurement": "Drug uptake", "setting": "[12]", "result": 78, "unit": "%"}]}
